High-throughput results as filed in PubChem BioAssay.
In the library only some 0.6% were active in any assay of this set; here they are far more common.
GSK3A inh = human GSK-3 alpha kinase inhibition; ADP-Glo luminescence, 60 min; inhibition, % at 10 µM; actives 0.1% (n = 320,000); P49840; AID 2650;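 active means more than half of replicates show inhibition above 20%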;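 further: GST-tagged GSK-3 alpha with peptide substrate and 25 µM ATP; 0% = DMSO neutral wells and 100% = GW8510 positive control wells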
Target sequence (P49840 whole entry, looked up): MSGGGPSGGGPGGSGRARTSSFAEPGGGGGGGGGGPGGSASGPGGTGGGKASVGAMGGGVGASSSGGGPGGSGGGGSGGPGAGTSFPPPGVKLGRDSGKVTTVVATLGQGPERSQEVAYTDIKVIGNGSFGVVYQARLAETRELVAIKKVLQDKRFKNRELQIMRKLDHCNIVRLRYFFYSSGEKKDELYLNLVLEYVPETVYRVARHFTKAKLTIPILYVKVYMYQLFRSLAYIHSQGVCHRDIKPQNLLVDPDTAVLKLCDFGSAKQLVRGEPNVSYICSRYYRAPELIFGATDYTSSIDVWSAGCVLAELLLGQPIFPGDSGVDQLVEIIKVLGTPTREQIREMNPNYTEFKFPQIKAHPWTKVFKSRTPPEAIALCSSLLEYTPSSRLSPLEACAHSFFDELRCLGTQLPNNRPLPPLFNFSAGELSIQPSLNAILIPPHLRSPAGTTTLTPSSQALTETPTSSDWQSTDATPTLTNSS
GSK3B inh = human GSK3beta kinase inhibition; P49841; GST-GSK3beta kinase, ADP-Glo luminescence, 60 min; hits give low values; activity score (negative = inhibition), % at 10 µM; actives 0.038% (n = 300,000); AID 2097;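 active means more than half of replicate wells score below -50%, meaning over 50% inhibition versus plate controls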;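 further: 0% = median DMSO wells and -100% = median GW8510 positive control wells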
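Test system – GST-tagged human GSK3beta kinase, cell-free · Incubation – 60 min enzyme reaction, room temperature · Signal – ADP-Glo luminescence · Also added – peptide substrate and ATP at 25 µM · Controls – DMSO neutral wells and GW8510 at 20 µM as positive · Buffer or medium – Tris/MgCl2 kinase buffer · Measure – Luminescence-derived activity versus plate DMSO and GW8510 wells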
STK33 inh = inhibitors of human STK33 kinase | Q9BYT3 | AID 2661 | inhibition, % at 10 µM | actives 0.073% (n = 320,000) | purified STK33, MBP phosphorylation, ADP-Glo luminescence;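 active means inhibition at or above 25%, using the most active replicate where run in duplicate; inactive means inhibition below 25%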
Efflux pump inh = inhibitors of Candida antifungal efflux pumps expressed in yeast | S. cerevisiae Candida pump triplex, Nile Red efflux | inhibition, % at 10 µM | actives 0.44% (n = 330,000) | AID 485275;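 active means plate passing quality check with inhibition over a set limit, or well fluorescence over plate mean plus 4 SD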;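 further: Nile Red retained in pooled yeast measured as flow cytometry median fluorescence; 0% = buffer negative control and 100% = Enniatin B positive control; higher means more Nile Red kept so more efflux inhibition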
PolyA inhibitor = inhibitors of polyadenylation in S. cerevisiae | S. cerevisiae SKY197-pL101 polyadenylation reporter, beta-gal luminescence; efflux-impaired pdr1/pdr3 knockout yeast; score 100 = 6 SD above DMSO | activity score, % at 12 µM | actives 0.02% (n = 300,000) | AID 1875;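 active means lowest replicate activity score at least 50, where 100 means six control SD above control mean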;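 further: yeast exposed to compound for 9 h at 30 °C; higher score means more reporter readthrough which indicates perturbed polyadenylation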
Yeast cmpd fluor = counter-screen for efflux pump inhibitors: compound fluorescence. shares compounds with Efflux pump inh. S. cerevisiae AD/pABC3, flow cytometry. fluorescence ratio to DMSO, % at 10 µM. actives 4% (n = 1,700);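 active means fluorescence ratio to DMSO above its plate's cutoff, the plate mean ratio plus 5 SD, cut at about 210% in these data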;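 further: unstained yeast with no Nile Red so the signal is compound autofluorescence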
CaMdr1 efflux inh = blocks the Candida albicans Mdr1 efflux pump in yeast. shares compounds with Efflux pump inh. S. cerevisiae AD/CaMDR1, Nile Red efflux, flow cytometry. inhibition, % at 10 µM. actives 1% (n = 1,700); in the data active means inhibition above about 26%;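 further: 0% = DMSO vehicle and 100% = reference inhibitor; higher means more Nile Red retained so more efflux inhibition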
CaCdr2 efflux inh = inhibitors of Candida albicans Cdr2 efflux pump. shares compounds with Efflux pump inh. S. cerevisiae AD/CaCDR2, Nile Red retention, flow cytometry. Nile Red retention ratio vs DMSO, % at 10 µM. actives 4% (n = 1,700); in the data active means Nile Red retention ratio vs DMSO above about 190%;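 further: higher ratio means more blocking of Cdr2 efflux of the dye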
CaCdr1 efflux inh = inhibitors of Candida albicans Cdr1 efflux pump | shares compounds with Efflux pump inh | S. cerevisiae AD/CaCDR1, Nile Red efflux, flow cytometry | inhibition, % at 10 µM | actives 1% (n = 1,700) | AID 588522;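 active means inhibition above the screen-wide mean plus twice its standard deviation, cut at about 32% in these data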
* marks the source's active call; other numbers are inactive results; / = no result given.

SMILES	GSK3A inh	GSK3B inh	STK33 inh	Efflux pump inh	PolyA inhibitor	Yeast cmpd fluor	CaMdr1 efflux inh	CaCdr2 efflux inh	CaCdr1 efflux inh
CN(C)c1ccc(/C=C/c2nc3ccccc3s2)cc1	10.4	-0.8	/	0.6*	-4.3	97.8	0.3	116.5	0.0
COc1ccc(-c2sc3ccc(OC)cc3c2-c2ccc(OCCN3CCOCC3)cc2)cc1	/	/	/	51.9*	/	99.8	15.8	95.6	55.1*
CCCn1c(C)cc(/C=C(\C#N)C(=O)OCC(=O)NC(=O)NC(C)(C)C)c1C	-3.8	3.2	1.7	0.1	12.0	/	/	/	/
C=CCn1cc(/C=C/c2cc[n+](C)cc2)c2ccccc21	1.6	-30.7	0.2	1.1	-3.5	289.3*	-0.1	114.1	0.0
CNC(=O)c1c(NC(=O)CCS(=O)(=O)c2ccc(Cl)cc2)sc2c1CCN(C(=O)OC)C2	0.5	2.0	-2.5	0.1	-1.2	/	/	/	/
CC(C)Sc1cc(N2CCCC2)nc(-c2ccccc2Cl)n1	-1.0	3.4	-0.6	0.4	-7.8	160.8	0.3	105.1	-0.1
Cc1ccc2oc(C(=O)N3CCC(O)(c4cccc(C(F)(F)F)c4)CC3)c(C)c2c1	14.4	3.1	12.4	0.5*	24.5	114.3	0.1	116.4	0.1
CCc1c(C)[nH]c2c1C(=O)C(CN1CCOCC1)CC2 (stereo not drawn)	2.3	-2.0	1.4	0.3	5.5	/	/	/	/
Cc1cccc(NC(=O)c2cc3c(=O)n4ccccc4nc3n(CC(C)C)c2=N)c1	-1.3	0.6	-0.3	0.3	-7.4	/	/	/	/
Cn1c(/C(C#N)=C/c2ccc(O)cc2)nc2ccccc21	-0.6	-1.8	3.5	0.1	-6.8	/	/	/	/
Cc1ccc(C(=O)CCC(=O)Nc2cccc(C)c2)cc1	-1.3	-0.1	-0.3	0.1	-11.1	/	/	/	/
C#CCOCCOCCOCCNc1nc(N2CCOCC2)nc(N2CCN(C(=O)CCCCCCCCCCNC(=O)[C@H]([C@@H](C)CC)n3cc(CCCCN=C(N)N)nn3)CC2)n1	10.8	/	0.1	1.0	/	/	/	/	/
CC(C)(C)C(=O)CSc1ncccn1	7.6	4.1	0.7	0.6*	2.8	95.3	-0.5	93.0	0.0
CCc1cc2c(=O)n(Cc3ccccc3)c(SC3CCOC3=O)nc2s1 (stereo not drawn)	-4.1	2.4	-0.7	0.9*	16.6	97.8	-0.3	112.4	0.1
COc1cccc(C(=O)COc2ccc3c(C)c(Cc4ccccc4)c(=O)oc3c2)c1	-0.6	1.2	-0.4	7.5*	8.0	103.0	0.0	95.6	0.0
Cc1ccc(-c2cc(C(=O)Nc3ccc(S(=O)(=O)Nc4onc(C)c4C)cc3)c3ccccc3n2)cc1	-2.8	2.5	0.2	0.6*	0.4	114.3	0.2	93.5	0.0
COc1ccc(NS(=O)(=O)c2cc(NC(=O)c3cccnc3Cl)ccc2N2CCCC2)cc1	-2.5	5.3	0.9	0.5*	8.2	116.4	-0.2	99.3	0.1
Cc1ccc(CNS(=O)(=O)c2ccc(F)c(F)c2)n1C	-0.8	-0.7	-0.5	-0.1	1.3	/	/	/	/
CCCN(CCC)CCNS(=O)(=O)c1ccc2c(c1)CCN2C(=O)C1CCC1	-0.6	0.0	-2.7	-0.1	-7.1	106.8	0.1	99.6	0.1
C=CCn1c(C)c(/C=C/c2cc[n+](C)cc2)c2ccccc21	2.4	1.1	3.4	1.4*	6.4	683.6*	2.6	133.2	2.4
O=c1oc2ccccc2c(NCCO)c1[N+](=O)[O-]	1.3	1.8	-0.2	0.3	8.5	/	/	/	/
COc1ccc(CNC(=O)C(=O)NCC2OCCN2S(=O)(=O)c2ccccc2)cc1 (stereo not drawn)	-2.3	-1.2	-1.3	-1.0	3.9	102.2	0.6	100.1	0.2
CCOC(=O)CN1CC23C=CC(O2)C(C(=O)Nc2ccc(OC)cc2OC)C3C1=O (stereo not drawn)	-3.9	0.1	1.2	-0.1	2.0	/	/	/	/
Cc1ccc(CNC(=O)C(=O)NCC2OCCN2S(=O)(=O)c2ccc(Br)cc2)cc1 (stereo not drawn)	-2.8	-2.0	-0.8	0.6	-1.4	109.0	0.1	112.3	0.0
